The sample as a whole holds a higher share of hits than the screen did.
CHOP inh – inhibitors of CHOP promoter induction, primary screen, cell-based, unfolded protein response, luciferase reporter | CHO-K1 CHOP-promoter luciferase, tunicamycin-induced, 15-18 h | inhibition, % at 10 µM | actives 3.8% (n = 220,000);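 active means compounds that reduced the stress-induced luciferase reporter signal by more than about 70% of percent inhibition, limit read from the data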;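 further: 0% = tunicamycin plus vehicle and 100% = wells without tunicamycin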
H9c2 protect – cardioprotection against H2O2-induced cell death, primary screen, uHTS, H9c2 cells, ATPLite luminescence | H9c2 cardiomyocytes, H2O2 injury protection, 2 h | protection from H2O2 cell death, % at 20 µM | actives 0.63% (n = 360,000) | AID 588492, 2011;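 active means compounds giving at least 50% protection of heart cells from peroxide-induced death in the single-dose screen, raw or plate-pattern-corrected value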;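 further: 0% = DMSO wells with peroxide and 100% = DMSO wells without peroxide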
CHOP UPR activ – activators of apoptotic CHOP UPR arm, primary screen, cell-based, CHO-CHOP luciferase reporter, luminescence, uHTS. UPR activation; percent of tunicamycin response over DMSO baseline. activation, % at 10 µM. actives 0.34% (n = 330,000). AID 449763, 2010;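 active means at 10 µM dose, activation of 40% or more, normalized to positive control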;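 further: 100% = tunicamycin at 10 µg/mL and 0% = DMSO alone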
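Test system: CHO CHOP reporter cells. Input: 500 CHO-CHOP cells per well. Medium: F12 with 10% FBS. Technique: luciferase luminescence. Measure: percent activation relative to tunicamycin control. Dosing: 10 µM compound, 0.5% DMSO. Timing: 16-18 h cell attachment, then 6 h compound exposure, 37 °C.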
hiPSC survival – enhancers of single-cell hiPSC survival, primary screen, ATPlite luminescence; 100% = ROCK inhibitor wells, 0% = DMSO; survival enhancement, % at 20 µM; actives 0.044% (n = 360,000); in the data active means survival enhancement above about 18%;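 further: cells exposed to compounds for 16 hours before the ATP read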
XBP1 UPR activ – activators of adaptive XBP1 UPR arm, primary screen, cell-based, CHO-XBP1 luciferase reporter, luminescence, uHTS. IRE1-XBP1 UPR activation; percent of tunicamycin response, DMSO as zero. activation, % at 20 µM. AID 463104, 2010. actives 0.33% (n = 330,000);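 active means versus positive control, 20 µM dose yields 30% or more activation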;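 further: 100% = tunicamycin at 10 µg/mL and 0% = DMSO only wells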
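Assay system: IRE1-XBP1 luciferase reporter CHO line. Input: 1000 cells/well. Buffer or medium: F12 with 10% serum. Doses: 20 µM, 1% DMSO. Times: overnight seeding at 37 °C, 6 h compound treatment at 37 °C. Technique: Steady-Glo luciferase glow luminescence, 10 min after reagent addition.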
Active calls of the source: *; . = not tested or not shown.

SMILES	CHOP inh	H9c2 protect	CHOP UPR activ	hiPSC survival	XBP1 UPR activ
COc1ccc(S(=O)(=O)Nc2ccccc2-c2nnn(CC(=O)Nc3ccccc3OC)n2)cc1	76*	-22	3	-4	0
CCCN1C/C(=C/c2cccc([N+](=O)[O-])c2)C(=O)/C(=C/c2cccc([N+](=O)[O-])c2)C1	100*	12	.	-3	.
CC(C)(C)c1ccc(OCC(=O)NCc2ccco2)c(Br)c1	81*	-6	2	4	5
O=C(CSc1nnc(CNc2cccc(Cl)c2)o1)OC1CCCCC1	80*	-19	-1	-2	1
Cc1cc(OCC(=O)OCC(=O)Nc2cc(S(=O)(=O)N3CCOCC3)ccc2Cl)ccc1Cl	.	-5	0	1	3
CC(C)C1Cc2[nH]c(=S)[nH]c(=O)c2C(c2ccc(F)cc2)O1 (stereo not given)	.	7	.	2	.
Cc1cc(N=Cc2c(O)ccc3cc(Br)ccc23)no1	-13	66*	.	-1	.
O=C(Cc1ccc(Cl)c(Cl)c1)OCCN1CCCC1	8	.	.	.	.
COc1ccc(C(=O)Nc2ccc(Oc3nc(C)nc4sc(-c5ccccc5)cc34)cc2)cc1OC	81*	7	6	0	4
C=CCSc1nc2ccccc2c(=O)n1Cc1ccccc1	87*	2	-4	0	-1
Cc1cccc(NC(=O)c2cc3n(n2)C(C(F)(F)F)CC(c2ccc4c(c2)OCO4)N3)c1 (stereo not given)	71*	-3	2	-1	-3
CCc1c(C)sc(NC(=O)c2cc(-c3ccc(OC)c(OC)c3)on2)c1C#N	83*	-2	-2	-2	-2
CC1(C(=O)Nc2ccc3ccccc3c2)CCC(=O)N1C1CC1 (stereo not given)	.	5	.	1	.
Cc1ccccc1OCc1nc(-c2ccc(Br)o2)no1	84*	3	4	2	6
CCOC(=O)c1c(NC(=O)CN2CCN(C(=O)c3ccco3)CC2)sc2c1CCCC2	86*	-2	1	-2	-1
COc1cc(/C=C2\SC(=S)N(NC(=O)c3cccnc3)C2=O)ccc1O	17	-4	0	0	-1
CCCC(=O)N1CCC1(C)C(=O)NS(=O)(=O)c1ccc(C(C)(C)C)cc1 (stereo not given)	.	-2	.	1	.
O=[N+]([O-])c1ccc(O)c(/C=N\N=C2c3ccccc3-c3ccccc32)c1	79*	-28	3	2	5
COc1ccc(-c2cc(NC=O)c3ncc(-c4cccc(C(C)=O)c4)n3c2)cc1	.	65*	.	9	.
CCCCn1c(O)c(/C=C/C=C/C=Nc2ccccc2)sc1=S	-3	-3	0	1	7
Cc1ccc2c(NCc3ccco3)nc(NC(C)C)nc2c1	.	.	.	-2	.
O=C(N/N=C/c1cccc([N+](=O)[O-])c1O)C(O)(c1ccccc1)c1ccccc1	.	63*	3	0	-3
CCc1c(C#N)c(SCCC(=O)Nc2ccc(F)cc2)nc2c1C(=O)CC(C)(C)C2	88*	-21	0	-1	-3
Cc1nn(CC(O)COc2ccc3c(c2)CCC3)c(C)c1Br (stereo not given)	82*	-7	7	4	-3
CCc1cc(Br)ccc1NC(=S)NCCc1ccccc1	.	-9	0	0	0
COc1ccc(OC)c(Nc2nc(N)c([N+](=O)[O-])c(N3CCOCC3)n2)c1	.	52*	0	1	11
N#C/C(=C\c1ccc(O)c(O)c1)C(=O)c1ccc(O)c(O)c1	-1	64*	-3	0	-8
c1ccc(-c2cc3ccccc3nc2N2CCCC2)cc1	14	-7	-3	2	-5
CCN1C(=O)[C@@H]2Cc3c([nH]c4ccccc34)C(c3cc(OC)c(OC)c(OC)c3)N2C1=S (stereo not given in full)	.	-3	0	0	-4
CC(=O)C1=C(C)OC(N)=C(C#N)C1c1cc2cccc(C)c2nc1Cl (stereo not given)	-22	6	0	7	-2

Bioassay records deposited in PubChem BioAssay by several laboratories.
